Experimental data reported in publication PMC3823688 (Journal of medicinal chemistry, 2013).
Converted amounts (≈) assume the structure as drawn. Like-named read-outs stand apart in the source and are kept apart here.

How the values were obtained:
[1] = target: ANT(4') (Staphylococcus aureus, UniProt P05057); test: nucleotidylation of compounds by ANT; type: biochemical, S. aureus; conditions: initial rate normalized to 1 = 100%; 100 µM compound
[2] = tested on: E. coli S30 extracts (E. coli ribosomes); test: in vitro prokaryotic translation assay; type: biochemical
[3] = tested on: tested bacterial strains; test: organism not typed; type: cell-based
[4] = tested on: AAC(6')-Ib'; test: acetylation of compounds by AAC; type: biochemical; conditions: for relative activity of AAC(6')-Ib' on compound: initial rate normalized to 1 = 100%, 100 µM compound; for times less prone to deactivation by AAC(6')-Ib' than 1: relative to 1, stated jointly for both AAC(6') enzymes
How it was run: (§1)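 Acetyltransferase activity followed at 412 nm by Ellman's method, with CoASH release coupled to DTNB (2 mM), at 25 °C. Mix: test compound 100 µM, AcCoA 150 µM, enzyme 0.5 µM. Buffer: 50 mM MES pH 6.6 for AAC(6')/APH(2"), 50 mM Tris pH 7.5 for AAC(6')-Ib'. Read every 30 s for 1 h. Initial rates from first 2–5 min, normalized to parent aminoglycoside; triplicate.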

[5] = target: AAC(6')/APH(2") (Staphylococcus aureus, UniProt P0A0C1); test: acetylation of compounds by AAC; type: biochemical; conditions: for relative activity of AAC(6')/APH(2") (acetyltransferase) on compound: initial rate normalized to 1 = 100%, 100 µM compound; for times less prone to deactivation by AAC(6')/APH(2") than 1: relative to 1, stated jointly for both AAC(6') enzymes
How it was run: as §1

[6] = tested on: Tetrahymena ribozyme; conditions: compared to parent antibiotic 1; cited from earlier work
[7] = target: chloramphenicol nitroreductase (CNR) (Haemophilus influenzae, UniProt Q57431); test: reduction of compounds by CNR; type: biochemical, H. influenzae; conditions: for relative activity of CNR on compound: initial rate normalized to 3 = 100%, 100 µM compound
[8] = target: chloramphenicol phosphotransferase (CPT) (Streptomyces venezuelae, UniProt Q56148); test: phosphorylation of compounds by CPT; type: biochemical; conditions: compared to 3
[9] = tested on: S. aureus ATCC 29213; test: MIC determination by double-dilution; type: cell-based, Staphylococcus aureus

chloramphenicol nitroreductase (CNR), sequence (Q57431 whole entry): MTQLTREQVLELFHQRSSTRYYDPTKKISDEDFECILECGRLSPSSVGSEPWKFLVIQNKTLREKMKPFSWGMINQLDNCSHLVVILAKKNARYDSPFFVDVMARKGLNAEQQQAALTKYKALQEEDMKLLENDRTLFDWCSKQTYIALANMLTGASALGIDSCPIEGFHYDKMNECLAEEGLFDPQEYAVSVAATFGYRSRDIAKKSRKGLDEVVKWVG
AAC(6')/APH(2"), sequence (P0A0C1 whole entry): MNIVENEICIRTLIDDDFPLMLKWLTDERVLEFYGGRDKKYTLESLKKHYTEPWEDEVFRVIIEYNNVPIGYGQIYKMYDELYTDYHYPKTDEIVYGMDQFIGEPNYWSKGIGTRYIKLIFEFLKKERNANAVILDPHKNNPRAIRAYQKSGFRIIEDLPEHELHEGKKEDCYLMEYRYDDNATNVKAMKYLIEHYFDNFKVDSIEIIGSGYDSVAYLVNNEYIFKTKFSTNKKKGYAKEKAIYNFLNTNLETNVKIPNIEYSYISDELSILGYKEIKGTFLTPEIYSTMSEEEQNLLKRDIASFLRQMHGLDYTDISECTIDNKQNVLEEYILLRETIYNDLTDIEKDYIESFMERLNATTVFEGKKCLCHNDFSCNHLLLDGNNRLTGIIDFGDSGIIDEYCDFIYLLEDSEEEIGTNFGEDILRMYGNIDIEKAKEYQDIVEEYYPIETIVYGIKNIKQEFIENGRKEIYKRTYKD
ANT(4'), sequence (P05057 whole entry): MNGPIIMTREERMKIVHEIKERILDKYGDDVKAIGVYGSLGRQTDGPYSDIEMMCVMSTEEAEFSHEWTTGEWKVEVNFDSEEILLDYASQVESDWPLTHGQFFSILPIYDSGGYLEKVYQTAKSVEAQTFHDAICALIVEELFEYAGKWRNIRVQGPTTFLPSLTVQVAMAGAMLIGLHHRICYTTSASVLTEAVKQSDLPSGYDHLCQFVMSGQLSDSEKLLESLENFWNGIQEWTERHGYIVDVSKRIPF
chloramphenicol phosphotransferase (CPT), sequence (Q56148 5-178): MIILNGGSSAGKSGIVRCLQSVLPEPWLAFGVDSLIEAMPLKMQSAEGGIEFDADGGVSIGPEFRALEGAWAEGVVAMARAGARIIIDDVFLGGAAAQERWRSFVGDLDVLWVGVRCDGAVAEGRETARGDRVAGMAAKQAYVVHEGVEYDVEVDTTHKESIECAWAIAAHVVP

## NC[C@H]1O[C@H](O[C@H]2[C@H](O)[C@@H](O[C@H]3O[C@H](CO)[C@@H](O)[C@H](N)[C@H]3O)[C@H](N)C[C@@H]2N)[C@H](N)C[C@@H]1O [Compound 1, tobramycin, reference compound]
[1]
  relative activity of ANT(4') on compound: 100%

## NC[C@H]1O[C@H](O[C@H]2[C@H](O)[C@@H](O[C@@H]3O[C@H](CSCCOCCS)[C@@H](O)[C@H](N)[C@H]3O)[C@H](N)C[C@@H]2N)[C@H](N)C[C@@H]1O [Compound 6]
[1]
  relative activity of ANT(4') on compound: 49%

## CCC[C@@H]1C[C@@H](C(=O)N[C@H]([C@H]2O[C@H](SC)[C@H](O)[C@@H](O)[C@H]2O)[C@@H](C)SCCOCCS)N(C)C1 [Compound 9]
[2]; relative to 2, less potent
  IC50 fold higher than that of parent antibiotic 2, in vitro translation: at least 5 fold
[3]; read-out: MIC values against seven of the tested strains
  MIC: 1.2 to 9.4 µg/mL (≈ 2.28 to 17.8 µM)

## CCC[C@@H]1C[C@@H](C(=O)NC([C@H]2O[C@H](SC)[C@H](O)[C@@H](O)[C@H]2O)[C@@H](C)SCCOCCSSCCOCCS[C@H](C)C(NC(=O)[C@@H]2C[C@@H](CCC)CN2C)[C@H]2O[C@H](SC)[C@H](O)[C@@H](O)[C@H]2O)N(C)C1 (stereo partly shown) [Compound 10]
[3]; read-out: MICs against eight of the tested bacterial strains
  MIC: 0.6 to 9.4 µg/mL (≈ 0.571 to 8.94 µM)

## O=C(CSCCOCCS)N[C@H](CO)[C@H](O)c1ccc([N+](=O)[O-])cc1 [Compound 13]
[2]; relative to 3
  fold less potent than parent antibiotic 3 in in vitro translation: ~8 fold

## NC[C@H]1O[C@H](O[C@H]2[C@H](O)[C@@H](O[C@@H]3O[C@H](CSCCOCCSSCCOCCSC[C@H]4O[C@@H](O[C@@H]5[C@@H](O)[C@H](O[C@H]6O[C@H](CN)[C@@H](O)C[C@H]6N)[C@@H](N)C[C@H]5N)[C@H](O)[C@@H](N)[C@@H]4O)[C@@H](O)[C@H](N)[C@H]3O)[C@H](N)C[C@@H]2N)[C@H](N)C[C@@H]1O [Compound 16]
[4]
  relative activity of AAC(6')-Ib' on compound: 39%
  times less prone to deactivation by AAC(6')-Ib' than 1: 2.5–5 times
[5]
  relative activity of AAC(6')/APH(2") (acetyltransferase) on compound: 34%
  times less prone to deactivation by AAC(6')/APH(2") than 1: 2.5–5 times
[6]
  inhibition of the activity of the Tetrahymena ribozyme (in words): significantly better inhibitor

## CCC[C@@H]1C[C@@H](C(=O)NC([C@H]2O[C@H](SC)[C@H](O)[C@@H](O)[C@H]2O)[C@@H](C)SCCOCCSSCCOCCSC[C@H]2O[C@@H](O[C@@H]3[C@@H](O)[C@H](O[C@H]4O[C@H](CN)[C@@H](O)C[C@H]4N)[C@@H](N)C[C@H]3N)[C@H](O)[C@@H](N)[C@@H]2O)N(C)C1 (stereo partly shown) [Compound 18]
[4]
  relative activity of AAC(6')-Ib' on compound: 20%
  times less prone to deactivation by AAC(6')-Ib' than 1: 2.5–5 times
[5]
  relative activity of AAC(6')/APH(2") (acetyltransferase) on compound: 31%
  times less prone to deactivation by AAC(6')/APH(2") than 1: 2.5–5 times

## NC[C@H]1O[C@H](O[C@H]2[C@H](O)[C@@H](O[C@@H]3O[C@H](CSCCOCCSCC(=O)N[C@H](CO)[C@H](O)c4ccc([N+](=O)[O-])cc4)[C@@H](O)[C@H](N)[C@H]3O)[C@H](N)C[C@@H]2N)[C@H](N)C[C@@H]1O [Compound 20]
[4]
  relative activity of AAC(6')-Ib' on compound: 37%

## NC[C@H]1O[C@H](O[C@H]2[C@H](O)[C@@H](O[C@@H]3O[C@H](CSCCOCCSSCCOCCSCC(=O)N[C@H](CO)[C@H](O)c4ccc([N+](=O)[O-])cc4)[C@@H](O)[C@H](N)[C@H]3O)[C@H](N)C[C@@H]2N)[C@H](N)C[C@@H]1O [Compound 22]
[4]
  relative activity of AAC(6')-Ib' on compound: 31%
[5]
  relative activity of AAC(6')/APH(2") (acetyltransferase) on compound: 34%
[7]
  relative activity of CNR on compound: 117%

## CCC[C@@H]1C[C@@H](C(=O)NC([C@H]2O[C@H](SC)[C@H](O)[C@@H](O)[C@H]2O)[C@@H](C)SCCOCCSCC(=O)N[C@H](CO)[C@H](O)c2ccc([N+](=O)[O-])cc2)N(C)C1 (stereo partly shown) [Compound 23]
[7]
  relative activity of CNR on compound: 133%

## CCC[C@@H]1C[C@@H](C(=O)NC([C@H]2O[C@H](SC)[C@H](O)[C@@H](O)[C@H]2O)[C@@H](C)SCCOCCSSCCOCCSCC(=O)N[C@@H](CO)[C@H](O)c2ccc([N+](=O)[O-])cc2)N(C)C1 (stereo partly shown) [Compound 24]
[7]
  relative activity of CNR on compound: 174%

## O=C(CSCCOCCSCC(=O)N[C@H](CO)[C@H](O)c1ccc([N+](=O)[O-])cc1)N[C@H](CO)[C@H](O)c1ccc([N+](=O)[O-])cc1 [Compound 25]
[7]; compared to 3
  substrate quality for CNR (in words): poor substrate
[8]
  substrate quality for CPT (in words): poor substrate

## O=C(CSCCOCCSSCCOCCSCC(=O)N[C@H](CO)[C@H](O)c1ccc([N+](=O)[O-])cc1)N[C@H](CO)[C@H](O)c1ccc([N+](=O)[O-])cc1 [Compound 26]
[9]
  fold more potent than 3 (MIC): approximately 16 fold
[7]
  relative activity of CNR on compound: 220%
